# Assay results: ChEMBL document CHEMBL3576763, “Synthesis and Biological Activities of 5-Thio-α-GalCers” (2015)
# The source made the active and inactive calls. No cut-off for these calls is given here.
# Columns and labels:
# Mus musculus [1] = experiment: Immunostimulatory activity in B6 mouse assessed as induction of IL-4 production in serum at 100 ug/kg, ip measured after 12 hrs by ELISA; assay type: functional, organism-based
# In short: (§1)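 Glycolipid given intraperitoneally to B6 mice at 100 μg/kg. Serum IFN-γ and IL-4 measured at several time points after injection. Two mice per group, each mouse's serum assayed individually at each time.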
# Mus musculus [2] = experiment: Immunostimulatory activity in B6 mouse assessed as induction of IFN-gamma production in serum at 100 ug/kg, ip by ELISA; assay type: functional, organism-based; in short: as §1
# iNKT [3] = experiment: Immunostimulatory activity in B6 mouse iNKT cells assessed as induction of IFN-gamma production at 1000 ng/ml incubated for 16 hrs followed by brefeldin A addition measured after 2 hrs by flow cytometric analysis (reference value: 0.6%); assay type: functional
# In short: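 Mouse splenocytes stimulated with glycolipid in vitro; IFN-γ measured in cells gated as CD3+DX5+CD1d tetramer+ NKT cells. Control cells held in complete 1640 medium only; PMA plus ionomycin used as positive control.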
# iNKT [4] = experiment: Immunostimulatory activity in B6 mouse iNKT cells assessed as induction of IFN-gamma production incubated for 16 hrs followed by brefeldin A addition measured after 2 hrs by flow cytometric analysis in presence of ionomycin (reference value: 0.6%); assay type: functional
# Mus musculus [5] = experiment: Immunostimulatory activity in B6 mouse assessed as induction of IFN-gamma production in serum at 100 ug/kg, ip after 24 hrs by ELISA; assay type: functional; in short: as §1
# Mus musculus [6] = experiment: Immunostimulatory activity in B6 mouse assessed as induction of IL-4 production in serum at 100 ug/kg, ip measured up to 12 hrs by ELISA; assay type: functional, organism-based; in short: as §1
# Mus musculus [7] = experiment: Immunostimulatory activity in B6 mouse assessed as induction of IL-4 production in serum at 100 ug/kg, ip measured at 3 hrs by ELISA; assay type: functional, organism-based; in short: as §1
# Mus musculus [8] = experiment: Immunostimulatory activity in B6 mouse assessed as induction of IFN-gamma production in serum at 100 ug/kg, ip measured at 6 to 24 hrs by ELISA; assay type: functional; in short: as §1
Compound,Activity (Mus musculus [1]),Activity (Mus musculus [2]),Activity (iNKT [3]),Activity (iNKT [4]),Activity (Mus musculus [5]),Activity (Mus musculus [6]),Activity (Mus musculus [7]),Activity (Mus musculus [8])
CCCCCCCCCCCCCC[C@@H](O)[C@@H](O)[C@H](CO[C@H]1S[C@H](CO)[C@H](O)[C@H](O)[C@H]1O)NC(=O)CCCCCCC,inactive,inactive,1.4%,–,–,–,–,–
CCCCCCCCCCCCCC(=O)O[C@@H]1[C@@H](C)[C@@]2(O)[C@@H](C=C(CO)C[C@]3(O)C(=O)C(C)=C[C@@H]23)[C@@H]2C(C)(C)[C@]12OC(C)=O [PHORBOL MYRISTATE ACETATE],–,–,–,8.5%,–,–,–,–
CCCCCCCCCCCCCCCCCCCCCCCCCC(=O)N[C@@H](CO[C@H]1S[C@H](CO)[C@H](O)[C@H](O)[C@H]1O)[C@H](O)[C@H](O)CCCCCCCCCCCCCC,inactive,–,8.5%,–,1722 pg/mL,Active,–,–
CCCCCCCCCCCCCCCCCCCCCCCCCC(=O)N[C@@H](CO[C@H]1O[C@H](CO)[C@H](O)[C@H](O)[C@H]1O)[C@H](O)[C@H](O)CCCCCCCCCCCCCC [RGI-7000],–,–,4.1%,–,–,–,Active,2127 pg/mL
CCCCCCCCCCCCCC[C@@H](O)[C@@H](O)[C@H](CO[C@H]1S[C@H](CO)[C@H](O)[C@H](O)[C@H]1O)NC(=O)CCCCCCCCCCCCC,inactive,Active,6%,–,–,inactive,–,–
